Screens (PubChem BioAssay)
NR1D1 modulator = modulators of Rev-erb alpha DNA binding, primary screen, biochemical, FITC-DNA, fluorescence polarization, uHTS; Nuclear receptor subfamily 1 group D member 1 (Homo sapiens), P20393; Rev-erbα–FITC-DNA binding, 90 min; activity, % at 10 µM; 0.79% of 370,000 active; AID 1259318, 2017;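 active means activity above about 14%, limit read from the data; passing the limit was not always enough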;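 further: 0% = DMSO wells with 35 nM protein and 100% = DMSO wells with 750 nM protein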
Target sequence (P20393 whole entry, looked up): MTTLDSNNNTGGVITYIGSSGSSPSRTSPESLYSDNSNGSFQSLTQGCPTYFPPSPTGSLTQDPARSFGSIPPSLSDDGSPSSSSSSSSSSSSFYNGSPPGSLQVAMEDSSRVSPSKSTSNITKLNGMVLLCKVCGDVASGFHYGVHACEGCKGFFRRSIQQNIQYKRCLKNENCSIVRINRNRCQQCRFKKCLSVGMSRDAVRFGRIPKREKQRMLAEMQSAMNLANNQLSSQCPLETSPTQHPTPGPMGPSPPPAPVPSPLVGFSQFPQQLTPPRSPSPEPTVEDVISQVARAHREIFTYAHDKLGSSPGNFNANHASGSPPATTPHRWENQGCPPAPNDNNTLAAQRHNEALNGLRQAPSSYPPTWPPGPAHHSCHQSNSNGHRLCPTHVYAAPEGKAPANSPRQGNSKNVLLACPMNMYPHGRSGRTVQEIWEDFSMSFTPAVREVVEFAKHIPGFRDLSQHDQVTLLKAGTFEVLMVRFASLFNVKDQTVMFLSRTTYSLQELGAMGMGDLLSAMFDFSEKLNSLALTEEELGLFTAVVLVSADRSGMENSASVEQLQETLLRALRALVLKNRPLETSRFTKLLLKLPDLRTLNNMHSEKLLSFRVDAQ
rCAG RNA binder = binders of r(CAG) RNA repeats, primary screen, biochemical, fluorescence; r(CAG) RNA repeat, TO-PRO-1 dye displacement fluorescence; AID 651821, 2012; 1.3% of 370,000 active; inhibition, % at 3 µM;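 active means inhibition above the plate cutoff, the mean of all test compounds on that plate plus 3 SD, cut at about 35% in these data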;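 further: 0% = DMSO alone and 100% = 100 µM mitoxantrone as full dye displacement; higher means more dye released from RNA so lower well fluorescence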
PG9 binder = binders of HIV-1 gp120 antibody PG9, primary screen, biochemical, TR-FRET. inhibition, % at 6.7 µM. TR-FRET gp120-PG9 antibody binding. 0.43% of 360,000 active. AID 624416, 2012; in the data active means inhibition above about 8.5%
NR2E3 ag-1 = inhibitors of NR2E3-RetCOR corepressor binding, primary screen, NR2E3 agonist project, biochemical, TR-FRET, GST-NR2E3, biotin-RetCOR; AID 2300, 2010; 0.12% of 320,000 active; inhibition of corepressor binding, % at 4.78 µM; 1536-well; Photoreceptor-specific nuclear receptor (Homo sapiens), Q9Y5X4;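 active means percent inhibition above the cutoff of mean plus 3 SD of all tested compounds, set per screening campaign, cut at about 20% in these data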;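 further: 0% = DMSO wells and 100% = biotin wells as full block of FRET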
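Material – GST-tagged NR2E3 plus biotinylated RetCOR corepressor · Quantity – NR2E3 fusion 1.35 nM · Times – 5 h incubation at 4 °C · Medium – pH 7.5 Tris-based buffer · Technique – TR-FRET, Eu(K)-anti-GST donor, streptavidin-D2 acceptor, ex 340, em 617/671 nm · Benchmarks – high control biotin, low control 0.6% DMSO · Format – 1536-well plates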
NR2E3 ag-2 = NR2E3 agonists in two-hybrid cells, primary screen, cell-based, luminescence, CHO-S, Gal4-NCOR/VP16-NR2E3 | Photoreceptor-specific nuclear receptor (Homo sapiens), Q9Y5X4 | inhibition of corepressor binding, % at 3.98 µM | 0.35% of 360,000 active | luciferase;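 active means inhibition above the mean of all tested compounds plus 3 SD, cut at about 70% in these data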;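 further: 0% = DMSO with NR2E3 transfected cells and 100% = cells lacking NR2E3 construct; higher means lower luciferase signal from less NR2E3 corepressor binding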
rCAG bind conf = small molecules binding CAG repeat RNA – biochemical, fluorescence, confirmation; shares compounds with rCAG RNA binder; r(CAG) RNA repeat, TO-PRO-1 dye displacement fluorescence; inhibition, % at 3 µM; 70% of 4,300 active; AID 652065, 2013;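 active means inhibition above a per-plate cutoff, the mean inhibition of sample wells plus 3 SD, cut at about 35% in these data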;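 further: loss of TO-PRO-1 fluorescence as compound displaces dye from 1x1 AA loop RNA; 0% = DMSO only wells and 100% = 100 µM mitoxantrone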
dCAG dye counter = displacement of TO-PRO-1 from CAG DNA duplex, counter-screen for rCAG RNA repeat binder project, biochemical, fluorescence, TO-PRO-1 dye, d(CAG) DNA oligo; inhibition, % at 3 µM; d(CAG) DNA oligo TO-PRO-1 dye displacement; shares compounds with rCAG RNA binder; 94% of 4,300 active;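 active means inhibition above its plate's cutoff, the mean test-well inhibition plus 3 SD, cut at about 4.8% in these data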;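 further: 0% = DNA dye mix with DMSO and 100% = 100 µM mitoxantrone; hits displace the dye from DNA and so lower well fluorescence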
The depositor's hits bear a star; / = not tested or not shown. The list is not random: actives were taken first. Their share in the collection is about 2.6%.

SMILES | NR1D1 modulator | rCAG RNA binder | PG9 binder | NR2E3 ag-1 | NR2E3 ag-2 | rCAG bind conf | dCAG dye counter
CCN(CCc1ccccc1)c1ccc2c(c1)C1CC2CCN1C(=O)OCc1ccccc1 (stereo not given) | -10 | 1 | 0 | / | -15 | / | /
Cc1ccc(S(=O)(=O)Nc2nc(-c3ccc(F)cc3)cs2)cc1 | -6 | 62* | 0 | 1 | 9 | 56* | 15*
COC(=O)c1cc(NS(=O)(=O)c2ccc(N3CCC(C)CC3)c([N+](=O)[O-])c2)cc(C(=O)OC)c1 | 2 | 55* | 2 | 0 | 13 | 60* | 19*
C=C1[C@H](C)CN(S(=O)C(C)(C)C)[C@H]1CCO (stereo not given in full) | -4 | 1 | 0 | / | / | / | /
Cc1ccc(S(=O)(=O)Oc2ccc(/C=N/N=C3/NC(=O)C(CC(=O)O)S3)cc2)cc1 (stereo not given) | 3 | 31 | 2 | / | -10 | / | /
COc1ccc(C(=NNc2ccccc2C(=O)O)c2ccc(OC)cc2)cc1 | -10 | 83* | 0 | -3 | 3 | 66* | 26*
Cc1ccc(F)c(S(=O)(=O)NC(=O)C2(C)CCN2C(=O)CC(c2ccccc2)c2ccccc2)c1 (stereo not given) | -1 | 49* | 0 | / | -35 | 43* | 12*
COc1cc(C(=O)Nc2nnc(S(=O)(=O)N3CCCCCC3)s2)cc(OC)c1OC | -6 | 52* | 2 | 3 | -12 | 53* | 14*
CC(COc1ccccc1)NC(C)[C@H](O)c1ccc(O)cc1 (stereo not given in full) | 4 | / | / | / | / | / | /
Cc1ccc2nc(-c3cccc(Cl)c3)c(Cc3ccccc3C(F)(F)F)n2c1 | 2 | 3 | -2 | / | / | / | /
CC(C)C1CCC(C(=O)N[C@@H](Cc2ccccc2)C(=O)O)CC1 (stereo not given in full) | -5 | / | / | / | / | / | /
COC(=O)C(CC(C)C)N(Cc1ccc(Br)cc1)S(=O)(=O)CCl (stereo not given) | 2 | 2 | -1 | / | / | / | /
COc1cc(/C=C(\C#N)c2nc3ccc(C)cc3[nH]2)c([N+](=O)[O-])cc1OC | -2 | 10 | 1 | 5 | 12 | / | /
O=S(=O)(Nc1ccc(-c2nc3cccnc3s2)cc1)c1cc(F)ccc1F | -2 | 45* | 1 | 5 | -22 | 35* | 9.2*
CCCCOCC1CN(CCCC)S(=O)(=O)c2c(cccc2N(C)S(=O)(=O)c2ccc(C)cc2)O1 (stereo not given) | 3 | 5 | -1 | / | / | / | /
Cc1cc(C(=O)CN2c3cccc4cccc(c34)S2(=O)=O)c(C)n1C | -19 | 38* | -2 | 4 | -72 | 12 | 8.6*
CC(C)c1ccc(CC(=O)N2CCC2(C)C(=O)NS(=O)(=O)c2ccc(F)cc2F)cc1 (stereo not given) | 1 | 22 | 0 | / | -15 | / | /
COc1cc(/C=C2/S/C(=N/S(=O)(=O)Cc3ccccc3)NC2=O)c([N+](=O)[O-])cc1OC | -3 | 73* | 0 | -3 | -19 | 67* | 29*
O=S(=O)(Nc1cccc(-n2cnnn2)c1)c1cc(Br)ccc1Br | -2 | 36* | -1 | 0 | -7 | 21 | 4.9*
O=C(Nc1ccc(C(=O)O)cc1)/C(=C\c1ccc2c(c1)OCO2)NC(=O)c1ccccc1 | 0 | 7 | -2 | -2 | 10 | / | /
CCCCNC(=O)c1nn2c(C(F)(F)F)cc(-c3ccccc3)nc2c1Br | 10 | -2 | 0 | / | 4 | / | /
COc1ccc(NC(=S)NNc2ccc(S(=O)(=O)Nc3ccccc3C(=O)O)cc2[N+](=O)[O-])cc1 | -6 | 97* | -2 | -4 | -6 | 88* | 61*
CCNc1nc2[nH]c(=O)c3c(c2s1)OC(N)=C(C#N)C3c1ccc(C)cc1 (stereo not given) | -2 | 53* | -4 | 1 | -9 | 27 | 14*
CCOC(=O)c1c(N2C(=O)Nc3ccccc3N2O)sc2c1CCCCC2 | -2 | 27 | 1 | 2 | 7 | / | /
CCOC(=O)C1=NN(C(=O)Nc2cccc(C(F)(F)F)c2)C2C(=O)N(c3cccc(C(F)(F)F)c3)C(=O)C12 (stereo not given) | -2 | 83* | 0 | 1 | 15 | 23 | 5.8*
SMILES | NR1D1 modulator | rCAG RNA binder | PG9 binder | NR2E3 ag-1 | NR2E3 ag-2 | rCAG bind conf | dCAG dye counter
CCOC(=O)Cc1cc(=O)n2[nH]c(-c3ccccc3)c(-c3ccccc3)c2n1 | -6 | 40* | -2 | 1 | -13 | 43* | 15*
Cc1ccc(S(=O)(=O)N(C)C)cc1NC(=S)N(C)C1CCN(C)CC1 | -6 | 0 | -2 | 0 | -25 | / | /
O=C(CSC1CCc2ccccc21)NN=Cc1ccco1 (stereo not given) | -3 | 5 | 0 | / | / | / | /
Cc1ccc(S(=O)(=O)Nc2cc(C(=O)O)ccc2N2CCC(C)CC2)cc1C | 11 | 42* | / | / | / | 41* | 11*
Cc1cc(C(c2ccc(C)o2)c2ccc(C)o2)c(O)c([N+](=O)[O-])c1 | -4 | 54* | -2 | -2 | -1 | 18 | 8.5*
O=C(COC(=O)c1cccc(NS(=O)(=O)c2ccc(F)c(F)c2)c1)NC(=O)NC1CCCC1 | -4 | 36* | 0 | 3 | -5 | 26 | 5.0*
CCOc1cnn(-c2cc(Oc3ccc(C)cc3)ncn2)c(=O)c1Cl | 10 | -3 | 0 | 0 | -10 | / | /
Cc1c(COc2ccc3ccccc3c2)nnn1CC(=O)NS(=O)(=O)c1ccccc1C(F)(F)F | 8 | 70* | 1 | / | 17 | 64* | 26*
O=C(CCc1ccc(S(=O)(=O)N2CCOCC2)cc1)N/N=C/c1ccc(O)c(O)c1O | -6 | 40* | -1 | 2 | -7 | 46* | 16*
CCOC(=O)C1=C(COC(=O)c2ccc3ccccc3c2O)NC(=O)NC1C (stereo not given) | 4 | -1 | -2 | 4 | 10 | / | /
C=CCOc1ccc(C=NNc2ccc(S(=O)(=O)Nc3ccccc3C(=O)O)cc2[N+](=O)[O-])cc1OC | -11 | 37* | 0 | / | -9 | 95* | 80*
Cc1nn(-c2ccc(F)cc2)c2sc(C(=O)N3CCCCCC3)cc12 | -1 | 0 | -2 | -1 | -5 | / | /
CC[C@@H]1C=C(C(=O)O)[C@H](c2cccc(C)c2)N1S(=O)(=O)c1ccc(C)cc1 | -4 | 7 | 1 | / | -50 | / | /
CC1CCN(C(=O)c2ccc(NS(=O)(=O)c3ccccc3)cc2)CC1 | -6 | -1 | -2 | -1 | 6 | / | /
